Screening data as filed in PubChem BioAssay.
bCat KO growth: beta-catenin-lacking colon tumor cell growth suppression; AID 818; 1.5% of 140,000 active; HCT116 beta-catenin knockout viability, CellTiter-Glo, 60 h; active compounds read low; viability, % at 10 µM;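 active means viability at or under a set limit, the compound median less 4 SD, cut at about 6% in these data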;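 further: 0% = Hyamine 1622 control at 20 µM and 100% = untreated cell control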
Lmaj promast: reduces viability of Leishmania major promastigotes; resazurin fluorescence viability; inhibition, % at 10 µM; 9% of 200,000 active; in the data active means inhibition above about 50%;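 further: promastigotes grown with compound for 44 hours at 28 °C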
TNAP act hiacc: increases human TNAP activity under high phosphate acceptor concentration; purified TNAP, CDP-star luminescence, 1 M DEA, 30 min; active compounds read high; 0 = EDTA background, 1 = DMSO-only activity; activation factor at 20 µM; 200,000 tested, under 10 active; AID 1136;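 active means activation factor at least 2 at 20 µM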
Target sequence (P05186 whole entry, looked up): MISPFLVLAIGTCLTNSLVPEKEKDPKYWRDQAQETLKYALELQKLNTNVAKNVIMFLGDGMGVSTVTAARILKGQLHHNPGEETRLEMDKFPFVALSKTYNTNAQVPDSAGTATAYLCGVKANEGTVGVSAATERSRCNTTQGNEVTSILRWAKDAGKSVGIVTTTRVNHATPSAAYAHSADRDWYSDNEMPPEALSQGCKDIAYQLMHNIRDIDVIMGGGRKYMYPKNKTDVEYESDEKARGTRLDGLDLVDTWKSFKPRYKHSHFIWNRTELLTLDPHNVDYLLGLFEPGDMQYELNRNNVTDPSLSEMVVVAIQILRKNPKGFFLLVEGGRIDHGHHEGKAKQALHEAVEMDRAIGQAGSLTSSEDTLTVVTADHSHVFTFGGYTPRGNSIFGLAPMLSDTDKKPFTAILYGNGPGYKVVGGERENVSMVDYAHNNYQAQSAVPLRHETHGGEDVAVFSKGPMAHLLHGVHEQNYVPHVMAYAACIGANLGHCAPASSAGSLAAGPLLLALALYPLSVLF
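Assay system: human TNAP; Input: enzyme diluted 1/800 final; Reagent: CDP-star luminogenic substrate at 100 µM final; Timing: 30 min, room temperature; Signal: luminescence; Evaluation: TNAP activation factor scaled between EDTA and DMSO control wells.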
TNAP inh hi DEA: TNAP (human) inhibition, high acceptor; P05186; purified TNAP, CDP-star luminescence, 1 M DEA; inhibition, % at 20 µM; 0.03% of 200,000 active;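 active means over 50% inhibition of tissue-nonspecific alkaline phosphatase at 20 µM in the single-dose screen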;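 further: plate controls were DMSO wells for no effect and EDTA-quenched wells as full inhibition for full effect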
TNAP inh no acc: inhibitors of human TNAP without phosphate acceptor; inhibition, % at 20 µM; purified TNAP, CDP-star luminescence, 30 min; P05186; 0.26% of 200,000 active;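 active means tissue-nonspecific alkaline phosphatase inhibition above about 50% at 20 µM in the single-dose screen, limit read from the data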;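 further: 0% = DMSO negative control and 100% = EDTA positive control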
PTEN del growth: PTEN-deleted cell growth suppression; HCT116 PTEN-null viability, CellTiter-Glo, 60 h; active compounds read low; viability, % at 10 µM; 1.2% of 140,000 active; AID 827;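 active means viability at or below a set limit, 4 SD under the median of all tested compounds, cut at about 3.7% in these data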;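 further: PTEN knockout HCT116 line with beta catenin targeted HCT116 as companion control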
* hit, by the source's call; nt = no result shown. An excerpt weighted towards active compounds, which were near 9.6% of everything screened.

SMILES	bCat KO growth	Lmaj promast	TNAP act hiacc	TNAP inh hi DEA	TNAP inh no acc	PTEN del growth
CCn1c(=N)c(C(N)=O)cc2c(=O)n3cccc(C)c3nc21	nt	99.8*	nt	nt	nt	nt
Cc1c(C(=O)OC(C)C)sc(N)c1C(=O)OC(C)C	84.3	-0.7	1	0.3	-11.0	84.3
O=C(c1c[nH]c2ccccc2c1=O)N1CCCCCC1	nt	5.4	1	1.7	1.8	nt
Cc1[nH]n(-c2ncc(-c3ccccc3)s2)c(=O)c1C(c1ccc(Br)cc1)C(C#N)C#N (stereo unspecified)	94.1	80.8*	0.8	15.2	-26.1	92.0
CC(=O)N1CCN(c2nc(-c3cccs3)nc3ccccc23)CC1	nt	76.9*	1	-0.5	-10.2	nt
COCCCN1C(=O)c2[nH]nc(-c3ccccc3O)c2C1c1cccc(Cl)c1 (stereo unspecified)	20.4	36.0	1	0.0	-99.4	25.4
Clc1ccc(C2C3=C(Nc4ncnn42)c2ccccc2CC3)cc1 (stereo unspecified)	39.4	3.4	1	0.5	6.0	37.9
Cc1ccc(OCCCCNC(C)(C)C)c([N+](=O)[O-])c1	89.9	20.3	1	-1.2	-8.2	89.5
CCOc1ccc(S(=O)(=O)N2CCCC2)cc1	93.9	-3.2	1	-3.9	-7.9	104.2
CCCC(C)C(=O)Nc1ccc(S(=O)(=O)Nc2nccs2)cc1 (stereo unspecified)	nt	-8.7	1	-1.7	-5.7	nt
CCc1cccc(C)c1NC(=O)CSc1nc(-c2ccccc2F)nc2nc[nH]c12	80.5	62.0*	1	-3.6	-4.5	81.1
CC(=O)Nc1ccc(C(=O)OCC(=O)NCc2ccc(Cl)cc2)cc1	nt	-2.8	1.1	-6.1	-17.1	nt
Cc1cccc(C)c1NC(=O)C1CCCN(CCCc2ccccc2)C1 (stereo unspecified)	89.0	7.3	1.1	-10.8	2.0	77.8
O=c1c(Cl)c(N2CCCCC2)cnn1-c1nc2ccccc2[nH]1	60.6	59.8*	1	-1.8	-5.6	55.5
Cc1cc(C)c2nc(SCC(=O)NCCN3C(=O)CSC3=O)cc(C)c2c1	95.4	-0.1	1	2.8	-11.4	81.6
O=C(C1=C[C@@H](C2CC2)C[C@@H](OCc2ccc(CO)cc2)O1)N1CCN(Cc2ccccc2)CC1	nt	-4.9	1.1	-5.6	-10.3	nt
O=C(NC1CCN(Cc2ccccc2)CC1)C1COc2ccccc2O1 (stereo unspecified)	96.1	92.3*	1	-0.2	-7.9	94.0
Cc1ccc(N(CC(=O)N/N=C/c2cc(C)n(-c3ccccc3C)c2C)S(C)(=O)=O)cc1	74.9	5.2	1	-2.0	-11.8	82.7
O=C(COC(=O)c1c(Cl)ccc(Cl)c1Cl)NC1CCS(=O)(=O)C1 (stereo unspecified)	nt	10.6	1	2.7	-1.3	nt
COc1ccc(-c2ccc(-c3nc4c(c(=O)[nH]c(=O)n4Cc4ccccc4)n3C)o2)c([N+](=O)[O-])c1	45.1	72.1*	0.9	7.8	-5.9	26.8
CCN(C(=O)C(C)Cl)c1ccccc1 (stereo unspecified)	nt	-6.3	1	1.4	-8.0	nt
CNc1ccc(Br)cc(C(=O)/C=C/c2ccc(Cl)cc2Cl)c1=O	nt	98.9*	1	3.9	12.2	nt
Cc1c(CCOC(=O)CC23CC4CC(CC(C4)C2)C3)sc[n+]1CC(=O)c1ccc(Br)cc1	4.8*	33.4	0.9	10.2	12.7	7.5
Cc1ccc(NC(=O)c2ccc(NCCN)c([N+](=O)[O-])c2)cc1Cl	3.4*	100.4*	0.9	8.4	1.2	3.9
O=C(NCC(c1cccnc1)N1CCN(c2ccccc2F)CC1)c1ccccc1 (stereo unspecified)	88.2	83.5*	1.1	-5.5	-15.8	90.8
COc1cc(C2CC(=O)N(CC(=O)NCC3CCCO3)c3ccccc3S2)cc(OC)c1OC (stereo unspecified)	nt	-5.2	1.1	-8.0	-7.8	nt
O=C(c1ccccc1OCc1ccccc1Br)N1CCN(c2ncccn2)CC1	50.9	68.3*	1	-0.5	-1.5	40.0
C=CCN(c1ccccc1Cl)S(=O)(=O)c1cccc(C(=O)NCCc2ccc(OC)cc2)c1	58.7	63.5*	1	0.6	3.6	52.8
O=C(c1ccccc1F)N1CCN(CC2CC3C=CC2C3)CC1 (stereo unspecified)	94.0	58.5*	1.1	-6.1	-14.9	97.0
COc1ccc(CN(CCC(c2ccccc2)c2ccc(OC(C)C)cc2)C(=O)CCl)cc1OC (stereo unspecified)	1.5*	100.0*	1	-4.6	-21.3	1.5*
